Assay outcomes from PubChem.
Most compounds without a hit are left out; they make up all but 2.5% or so of the library.
T cell HTS – modulates CD8 T cell binding to vesicles; hit rate 0.068% among 330,000; AID 2052; 2C CD8+ T cell-vesicle binding, flow cytometry; stronger effect = lower value; response (vesicle binding), % at 7 µM;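 active = response, share of CD8 T cells binding vesicles, and their 90th percentile fluorescence all below set limits, cut at about 80% in these data, passing the limit was not always enough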;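 also: values below 100% mean blocked vesicle binding to the CD8+ T cells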
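Also added: QL9-peptide-loaded Drosophila micro-vesicles bearing Ld, ICAM-1 and B7-1; Test system: purified 2C TCR transgenic mouse naive CD8+ T cells; Measured by: cytometric PE anti-B7-1 and Alexa647 anti-CD8 signals after 1% paraformaldehyde fixation; Timing: binding step 1.5 h, 37 °C, antibody labelling 20 min, ice.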
Rce1 inhib – yeast Ras-converting enzyme inhibition. Q03530. yeast membranes, quenched prenylated peptide cleavage fluorescence. calls only. hit rate 0.27% among 290,000. AID 2563;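 active = fall in fluorescence gain of 50% or more versus controls, with final raw signal at or below 3038400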;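 also: plate controls were neutral control wells for no effect and wells lacking membranes for full effect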
Target sequence (Q03530 whole entry, looked up): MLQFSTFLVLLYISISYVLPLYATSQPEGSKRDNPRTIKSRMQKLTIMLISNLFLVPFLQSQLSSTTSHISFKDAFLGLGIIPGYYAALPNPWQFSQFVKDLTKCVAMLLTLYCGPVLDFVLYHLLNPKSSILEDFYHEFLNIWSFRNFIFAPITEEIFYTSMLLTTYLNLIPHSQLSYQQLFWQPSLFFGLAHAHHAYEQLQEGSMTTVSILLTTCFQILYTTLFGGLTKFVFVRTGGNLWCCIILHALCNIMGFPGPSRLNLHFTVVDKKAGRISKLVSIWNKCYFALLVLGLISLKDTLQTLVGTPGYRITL
MEKK2 mut-MEK5 – signal of MEK5 binding to mutant human MEKK2 PB1 domain; hit rate 0.35% among 290,000; bead flow cytometry, Alexa488-MEK5 binding to MEKK2 mutant; percent response, % at 10 µM; in the data active = percent response above about 24%, passing the limit was not always enough
MEKK3 PB1 HTS – raises or lowers MEK5 binding to the human MEKK3 PB1 domain | Q99759 | bead-based flow cytometry, Alexa488-MEK5 binding to MEKK3; actives lie on both sides; 0 = blocked by unlabeled MEK5, 100 = vehicle | binding response (% of control), % at 10 µM | hit rate 1.4% among 290,000 | AID 1529;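 active = binding response more than 3 SD above or below the average of its plate-row segment, actives on both sides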;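 also: Alexa488 bead fluorescence after subtracting the streptavidin-only scavenger bead signal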
MEKK2 WT-MEK5 – raises or lowers MEK5 binding to wildtype human MEKK2 PB1 domain; Q9Y2U5; bead flow cytometry, Alexa488-MEK5 binding to MEKK2 WT; actives lie on both sides; binding response (% of control), % at 10 µM; hit rate 1.1% among 290,000; in the data active = binding response below about 67% or above about 130%
UCH37 DUB inh – blocks the human deubiquitinase UCH37; AID 588478; purified proteasome/UCH37, Ub-AMC cleavage fluorescence; Q9Y5K5; hit rate 0.33% among 330,000; inhibition, % (concentration not given with the values);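 active = mean inhibition over replicate wells above about 20%, limit read from the data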;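 also: 0% = compound-free wells with enzyme and 100% = wells lacking proteasome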
Target sequence (Q9Y5K5 whole entry, looked up): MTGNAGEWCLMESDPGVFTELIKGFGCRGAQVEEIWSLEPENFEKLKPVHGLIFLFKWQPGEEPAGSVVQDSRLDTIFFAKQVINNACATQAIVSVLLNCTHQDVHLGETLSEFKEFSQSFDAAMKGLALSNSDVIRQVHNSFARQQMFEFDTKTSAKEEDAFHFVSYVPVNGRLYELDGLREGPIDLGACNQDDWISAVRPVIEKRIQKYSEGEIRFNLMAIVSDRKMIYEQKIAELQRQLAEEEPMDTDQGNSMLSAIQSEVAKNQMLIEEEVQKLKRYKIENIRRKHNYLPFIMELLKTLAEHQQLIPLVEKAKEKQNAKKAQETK
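System: Proteasome-associated human UCH37 deubiquitinase; Input: 0.15 nM proteasome in added enzyme buffer; Also added: Ub-AMC substrate from 1 µM stock; Incubation: 30 min compound-proteasome preincubation then 25 min substrate reaction, room temperature; Detection: fluorescence, ex 355 nm, em 460 nm; Read-out: % inhibition of Ub-AMC cleavage fluorescence; Benchmarks: no-proteasome and no-compound wells.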
MEKK2wt confirm – raises or lowers MEK5 binding to wildtype human MEKK2, retest. binding response (% of control), % at 10 µM. bead flow cytometry, Alexa488-MEK5 binding to MEKK2 WT; actives lie on both sides. AID 1892. shares compounds with MEKK3 PB1 HTS. hit rate 2.4% among 5,900; in the data active = binding response below about 16% or above about 210%; inactive = in between
MEKK2mut-MEK5 – signal of MEK5 binding to mutant human MEKK2, retest; shares compounds with MEKK3 PB1 HTS; bead flow cytometry, Alexa488-MEK5 binding to MEKK2 mutant; percent response, % at 10 µM; hit rate 2% among 5,900; in the data active = percent response mostly above about 71%, no sharp cut-off; inactive = mostly below about 38%;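 also: higher means compound restores mutant binding toward wildtype level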
MEKK3 confirm – confirmation of inhibitors of MEK5 binding to human MEKK3. shares compounds with MEKK3 PB1 HTS. bead flow cytometry, Alexa488-MEK5 binding to MEKK3; stronger effect = lower value. binding response (% of control), % at 10 µM. hit rate 1.8% among 5,900. AID 1894;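 active = binding response below 72% of control, or above a set upper limit, though filed actives all read lower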;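 also: 100% = DMSO only wells and 0% = binding blocked by excess unlabeled MEK5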
Active calls of the source: *; i = inactive; ? = inconclusive; . = not tested or not shown; + = active, no number; [ ] = another dose, or the depositor's remark.

SMILES | T cell HTS | Rce1 inhib | MEKK2 mut-MEK5 | MEKK3 PB1 HTS | MEKK2 WT-MEK5 | UCH37 DUB inh | MEKK2wt confirm | MEKK2mut-MEK5 | MEKK3 confirm
CCOc1cc(S(=O)(=O)NCc2ccc3c(c2)OCO3)c(C)cc1C | 210 | i | -1 | 101 | 100 | 4 | . | . | .
Cn1nc(-c2ccc(C(=O)N3CCN(Cc4ccccc4)CC3)cc2)c2ccccc2c1=O | 279 | i | -14 | 52*[inhibitor] | 57*[inhibitor] | 6 | 108 | 3 | 104
COc1cc(/C=N/N=C(N)N)ccc1OCc1ccccc1Cl | 245 | i | 35 | 117 | 229* | . | 189 | 41 | 101
N#CC1=C(c2ccccc2)/C(=C/c2ccccc2)OC1=O | 314 | i | 1 | 95 | 98 | . | . | . | .
Cc1[nH]n(-c2ccccc2)c(=O)c1C(C[N+](=O)[O-])c1ccc(F)cc1 (stereo not drawn) | 201 | i | -2 | 96 | 97 | 10 | . | . | .
CCOc1ccccc1/C=N/Nc1ccccc1[N+](=O)[O-] | 179 | i | 6 | 93 | 99 | . | . | . | .
COCCN1C(=O)/C(=C/c2ccc(N3CCCC3)cc2)SC1=S | 261 | i | -22 | 87 | 59*[inhibitor] | 6 | 50 | -32 | 88
CN(C)CCN(C(=O)CCc1ccccc1)c1nc2c(F)cc(F)cc2s1 | 292 | i | 3 | 104 | 130 | 3 | . | . | .
c1cc(Nc2ncnc3sccc23)cc(-c2nnc3n2CCCCC3)c1 | 402 | i | -17 | -1.0*[inhibitor] | -1.0*[inhibitor] | 3 | 107 | 4 | 103
CC(=NOCC(=O)NC(C)C)c1cccs1 | . | . | . | . | . | 1 | . | . | .
CCOc1ccccc1N(CC(=O)NC1CCCC1)C(=O)CCCC(=O)Nc1ccccn1 | 285 | i | -39 | 2.0*[inhibitor] | 2.0*[inhibitor] | 2 | 95 | -3 | 98
COc1cc2c(C(=O)OCCN(C)C)c(CSc3ccccc3)n(C)c2cc1Br | i | i | -9 | 99 | 146* | 1 | 153 | 28 | 108
C#CCOCCOCCOCCNc1nc(N2CCN(C(=O)[C@H]([C@@H](C)CC)n3cc([C@@H](N)Cc4ccc(O)cc4)nn3)CC2)nc(N2CCN(C(=O)[C@H](Cc3cc4ccccc4[nH]3)n3cc([C@@H](N)C(C)CC)nn3)CC2)n1 (stereo partly drawn) | 348 | i | 91* | 113 | 237* | . | 216* | 68 | 112
CCN1CCN(Cc2ccc(NC(=O)c3cc(NC(=O)c4cc(C)on4)cc(OC)c3)cc2C(F)(F)F)CC1 | i | i | 30* | 113 | 193* | 0 | 144 | 30 | 106
COc1ccc(C(=O)N2CCCc3ccccc32)cc1 | 253 | i | -7 | 76 | 84 | -1 | . | . | .
COc1ccc(CNC(=O)C2CCN(S(=O)(=O)c3ccc4c(c3)C(C)(C)C(=O)N4C)CC2)cc1 | i | i | 5 | 101 | 108 | 3 | . | . | .
CC(C)c1cc(C(=O)NN=C/C(Br)=C/c2ccccc2)n[nH]1 | . | . | . | . | . | 8 | . | . | .
COc1ccc(N(CC(O)Cn2c3ccccc3c3ccccc32)S(=O)(=O)c2ccccc2)cc1 (stereo not drawn) | 193 | i | -9 | 87 | 90 | 3 | . | . | .
O=C(CSc1ncn[nH]1)c1cc2ccccc2o1 | 151 | . | + | 173* | + | 4 | 90 | -7 | 100
Cc1cc2cc(CNC(=O)NC3CCCCC3)ccc2[nH]1 | 379 | i | 51* | 62*[inhibitor] | . | 2 | 70 | 3 | 65*
C[N+]1(CCCCCCC(=O)C=NO)CCCCCC1 | . | . | . | . | . | -1 | . | . | .
COCC(=O)Nc1nnc(-c2ccc(C(C)(C)C)cc2)s1 | 286 | i | 6 | 144* | 118 | 1 | 102 | -14 | 98
Nc1ccc(-c2nc3ccc(N)cc3[nH]2)cc1 | 626 | ? | -17 | 69 | 73 | i | . | . | .
CCCCC1=CC2=C(c3ccco3)C(=O)C(C)(OC(=O)c3ccc(OC)cc3)C(=O)C2=CN1CCCCO (stereo not drawn) | 207 | i | -11 | 90 | 88 | 1 | . | . | .
CC1(C)CC(=O)C([N+](=O)[O-])=C(NCCCC(=O)O)C1 | 182 | i | -1 | 64*[inhibitor] | 97 | 5 | 98 | -3 | 100
SMILES | T cell HTS | Rce1 inhib | MEKK2 mut-MEK5 | MEKK3 PB1 HTS | MEKK2 WT-MEK5 | UCH37 DUB inh | MEKK2wt confirm | MEKK2mut-MEK5 | MEKK3 confirm
COc1ccc(NC(=Nc2nc(C)cc(C)n2)NC(=O)c2ccccc2)cc1 | . | . | . | . | . | 1 | . | . | .
COc1ccc2c(C)cc(SCC#N)nc2c1 | 248 | i | 38* | 102 | 58*[inhibitor] | -3 | 101 | -8 | 103
CCOC(=O)c1ccc2c(c1)n(CCO)c(C)[n+]2CC | 579 | i | 10 | 101 | 107 | 4 | . | . | .
CC(CC(=O)Nc1ccccn1)=NNC(=O)C(=O)Nc1cccc(Cl)c1C | . | . | . | . | . | -1 | . | . | .
Cc1nnc(Sc2cc(C(=O)NCCCN(C)Cc3ccccc3)c3ccccc3n2)s1 | 169 | i | 2 | 131* | 120 | -2 | 116 | 13 | 101
Cc1ccc(C(=O)N/C(=C\c2ccc(-c3ccc(Br)cc3)o2)C(=O)NCCCN(C)C)cc1 | 197 | i | 37 | 106 | 187* | -31 | 181 | 38 | 104
CC(C)c1cc(C(=O)NN=Cc2ccco2)n[nH]1 | . | . | . | . | . | 2 | . | . | .
O=C(Nc1cccc(F)c1)C1CCN(C(=O)c2ccc(Cl)cc2)CC1 | 297 | i | 1 | 145* | 105 | 1 | 99 | -6 | 97
COc1cccc(-c2nn(C)c3sc(C(=O)NCc4ccc5c(c4)OCO5)cc23)c1 | 528 | i | 6 | 104 | 106 | -1 | . | . | .
CC(=NNC(=O)COc1ccccc1[N+](=O)[O-])c1cccc(NC(=O)c2ccncc2)c1 | . | . | . | . | . | 3 | . | . | .
O=C(NCCSc1ccccc1)c1ccccc1Cl | 555 | i | 1 | 156* | 110 | 1 | 102 | -2 | 104
COc1ccc(CNC(=O)CSCc2ccccc2Cl)cc1 | 286 | i | 1 | 128* | 105 | 1 | 103 | 0 | 103
Clc1ccc(-c2csc3ncnc(Cl)c23)cc1 | 122 | i | 0 | 130* | 104 | 2 | 104 | 8 | 104
O=C(NCCCc1ccccc1)C1CCN(c2nnc(-n3cccc3)s2)CC1 | 262 | i | 3 | 104 | 105 | 4 | . | . | .
CCN(CCNC(=O)c1ccc(C#N)cc1)c1cccc(C)c1 | 181 | i | -2 | 102 | 99 | 2 | . | . | .
CCOC(=O)c1cc2cc([N+](=O)[O-])ccc2oc1=O | 231 | i | -28 | 75*[inhibitor] | 76 | 4 | 102 | 7 | 100
CN(C)C=Nc1ncc(C(=O)c2ccccc2)s1 | . | . | . | . | . | 12 | . | . | .
